The nature of data set [1]: Retention time of the compound using 0.1% TFA in water and 0.1% TFA in acetonitrile-water (80:20 v/v) as eluents by RP-HPLC analysis. The format is physicochemical. The gist of the method:
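Analytical RP-HPLC. Eluent A was 0.1% TFA in water and eluent B was 0.1% TFA in acetonitrile-water (80:20, v/v). Gradient: 0% B held to 5 min, then to 90% B at 50 min. Flow 1 mL/min, detection at 220 nm. The column was a Phenomenex Aeris Peptide XB-C18 (250×4.6 mm, 3.6 μm) or a Nucleosil C18 (5 μm, 100 Å, 250×4.6 mm), depending on the conjugate series.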

Data set [2] in a line: Drug uptake in human HT-29 cells at 100 uM incubated for 3 hrs by flow cytometry. The format is ADME, cell-based. Conditions: ht-29, 3 h; call rule not given here. The gist of the method:
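HT-29 cells were exposed to 100 µM conjugate for 3 h. Flow cytometry recorded the percentage of Dau-positive cells and the mean fluorescence intensity, in duplicate.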
On the technique in general: A flow cytometer gives signals particle by particle.

The next data set deals with HT-29. Kind of data set: Cytostatic activity against human HT-29 cells preincubated for 24 hrs under serum free condition followed by compound washout and further incubation for 48 hrs in presence of serum by MTT assay. The format is functional, cell-based. The gist of the method:
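HT-29 cells were exposed to the compound for 24 h, washed, and kept a further 48 h. Viability was read by MTT. Absorbances were normalized to untreated controls and fitted by nonlinear regression to dose-response curves to give IC50.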
A general note: Formazan colour is commonly taken as a measure of viable cells.

Data on 6 compounds can be found in ChEMBL document CHEMBL4350976, “Sequence modification of heptapeptide selected by phage display as homing device for HT-29 colon cancer cells to improve the anti-tumour activity of drug delivery systems” (Eur J Med Chem, 2019).

Where a SMILES comes first, the peptide text is derived from it. The star is where a group is joined. X1 = COc1cccc2c1C(=O)c1c(O)c3c(c(O)c1C2=O)C[C@@](O)(/C(C)=N/OCC(=O)*)C[C@@H]3O[C@H]1C[C@H](N)[C@H](O)[C@H](C)O1 Where only a bound is given, the exact number is not on record here.

On to `COc1cccc2c1C(=O)c1c(O)c3c(c(O)c1C2=O)C[C@@](O)(/C(C)=N/OCC(=O)N[C@@H](CC(C)C)C(=O)N[C@@H](CCCNC(=N)N)C(=O)N[C@@H](CCCNC(=N)N)C(=O)N[C@@H](Cc1ccc(O)cc1)C(=O)N[C@@H](C)C(=O)N[C@@H](Cc1cnc[nH]1)C(=O)N[C@@H](CC(C)C)C(=O)NCC(=O)N[C@@H](Cc1ccc(O)cc1)C(=O)N[C@@H](C)C(=O)N[C@H](C(N)=O)[C@@H](C)O)C[C@@H]3O[C@H]1C[C@H](N)[C@H](O)[C@H](C)O1` (X1-LRRYAHLGYAT-NH2), for which, in data set [1], the Retention time was in the range of 27.7 to 30.4 min. Moreover, the Drug uptake entry in data set [2] is given as “Active”. The IC50 (as a rule, the point on the concentration scale where inhibition reaches its midpoint) with HT-29 was over 100 µM.

As to `COc1cccc2c1C(=O)c1c(O)c3c(c(O)c1C2=O)C[C@@](O)(/C(C)=N/OCC(=O)N[C@@H](CC(C)C)C(=O)N[C@@H](CCCNC(=N)N)C(=O)N[C@@H](CCCNC(=N)N)C(=O)N[C@@H](Cc1ccc(O)cc1)C(=O)N[C@H](C(=O)N[C@@H](C)C(=O)N[C@@H](CC(C)C)C(=O)NCC(=O)N[C@@H](Cc1ccc(O)cc1)C(=O)N[C@@H](C)C(=O)N[C@H](C(N)=O)[C@@H](C)O)C(C)C)C[C@@H]3O[C@H]1C[C@H](N)[C@H](O)[C@H](C)O1` (X1-LRRYVALGYAT-NH2), in data set [1], the Retention time was in the range of 29 to 31.7 min. For the same compound, the Drug uptake result in data set [2] was “Active”. For the same compound, the IC50 in the data set with HT-29 was found to be 36.8 µM.

Consider `COc1cccc2c1C(=O)c1c(O)c3c(c(O)c1C2=O)C[C@@](O)(/C(C)=N/OCC(=O)N[C@@H](CC(C)C)C(=O)N[C@@H](CCCNC(=N)N)C(=O)N[C@@H](CCCNC(=N)N)C(=O)N[C@@H](Cc1ccc(O)cc1)C(=O)N[C@H](C(=O)N[C@@H](Cc1cnc[nH]1)C(=O)N[C@@H](CC(C)C)C(=O)NCC(=O)N[C@@H](C)C(=O)N[C@@H](C)C(=O)N[C@H](C(N)=O)[C@@H](C)O)C(C)C)C[C@@H]3O[C@H]1C[C@H](N)[C@H](O)[C@H](C)O1` (X1-LRRYVHLGAAT-NH2), for which, in data set [1], the Retention time was 27.4 to 30.1 min. Also, the Drug uptake result in data set [2] is recorded as “Active”. Also, the IC50 in the data set with HT-29 was over 100 µM.

In data set [1], `COc1cccc2c1C(=O)c1c(O)c3c(c(O)c1C2=O)C[C@@](O)(/C(C)=N/OCC(=O)N[C@@H](CC(C)C)C(=O)N[C@@H](CCCNC(=N)N)C(=O)N[C@@H](CCCNC(=N)N)C(=O)N[C@@H](Cc1ccc(O)cc1)C(=O)N[C@H](C(=O)N[C@@H](Cc1cnc[nH]1)C(=O)N[C@@H](C)C(=O)NCC(=O)N[C@@H](Cc1ccc(O)cc1)C(=O)N[C@@H](C)C(=O)N[C@H](C(N)=O)[C@@H](C)O)C(C)C)C[C@@H]3O[C@H]1C[C@H](N)[C@H](O)[C@H](C)O1` (X1-LRRYVHAGYAT-NH2) displayed a Retention time of 27.2 to 29.9 min. Besides, the Drug uptake result in data set [2] is “Active”. For the same compound, in the data set on HT-29, the IC50 was over 100 µM.

In data set [1], `COc1cccc2c1C(=O)c1c(O)c3c(c(O)c1C2=O)C[C@@](O)(/C(C)=N/OCC(=O)N[C@@H](CC(C)C)C(=O)N[C@@H](CCCNC(=N)N)C(=O)N[C@@H](CCCNC(=N)N)C(=O)N[C@@H](Cc1ccc(O)cc1)C(=O)N[C@H](C(=O)N[C@@H](Cc1cnc[nH]1)C(=O)N[C@@H](CC(C)C)C(=O)NCC(=O)N[C@@H](Cc1ccc(O)cc1)C(=O)N[C@@H](C)C(=O)N[C@@H](C)C(N)=O)C(C)C)C[C@@H]3O[C@H]1C[C@H](N)[C@H](O)[C@H](C)O1` (X1-LRRYVHLGYAA-NH2) had a Retention time of 28 to 30.7 min. The Drug uptake result in data set [2] is listed as “Active”. In addition, the IC50 in the data set with HT-29 was found to be 70.9 µM.

As for `COc1cccc2c1C(=O)c1c(O)c3c(c(O)c1C2=O)C[C@@](O)(/C(C)=N/OCC(=O)N[C@@H](CC(C)C)C(=O)N[C@@H](CCCNC(=N)N)C(=O)N[C@@H](CCCNC(=N)N)C(=O)N[C@@H](Cc1ccc(O)cc1)C(=O)N[C@H](C(=O)N[C@@H](Cc1cnc[nH]1)C(=O)N[C@@H](CC(C)C)C(=O)N[C@H](C(=O)N[C@@H](Cc1ccc(O)cc1)C(=O)N[C@@H](C)C(=O)N[C@H](C(N)=O)[C@@H](C)O)[C@@H](C)O)C(C)C)C[C@@H]3O[C@H]1C[C@H](N)[C@H](O)[C@H](C)O1` (X1-LRRYVHLTYAT-NH2), in data set [1], the Retention_time is listed as 29 min. The IC50 in the data set with HT-29 worked out at 21.7 µM.
